Measured values taken from ChEMBL document CHEMBL3232988, “Design, synthesis and biological evaluation of a series of pyrano chalcone derivatives containing indole moiety as novel anti-tubulin agents” (Bioorg Med Chem, 2014).
pIC50: −log10 of the molar value.

System: HepG2
Assay: Antiproliferative activity against human HepG2 cells after 24 hrs by MTT assay
Assay type: functional, cell-based
Details: HepG2, 24 h
Summary of the method: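 Seeded at 1 × 10⁴ cells per well, incubated 24 h before treatment. MTT (20 µL of 5 mg/mL in PBS) added per well and incubated until purple precipitate appeared. Medium removed, precipitate dissolved in 150 µL DMSO, shaken 10 min, absorbance read at 570 nm. Growth expressed as percentage of untreated control.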

Row | Compound | pIC50
1 | COCn1cc(/C=C/C(=O)c2ccc(OC)c3c2OC(C)(C)C=C3)c2ccccc21 | 5.33
2 | CCn1ccc2c(/C=C/C(=O)c3ccc(OC)c4c3OC(C)(C)C=C4)cccc21 | 5.26
3 | COc1ccc(C(=O)/C=C/c2ccc3c(ccn3CCN3CCCCC3)c2)c2c1C=CC(C)(C)O2 | 5.35
4 | COc1ccc(C(=O)/C=C/c2ccc3ccn(C)c3c2)c2c1C=CC(C)(C)O2 | 5.05
5 | COc1ccc(C(=O)/C=C/c2cn(Cc3ccc(Br)cc3)c3ccccc23)c2c1C=CC(C)(C)O2 | < 5.00
6 | COc1ccc(C(=O)/C=C/c2cn(CCN3CCOCC3)c3ccccc23)c2c1C=CC(C)(C)O2 | 5.49
7 | COc1ccc(C(=O)/C=C/c2ccc3ccn(Cc4cccc(F)c4)c3c2)c2c1C=CC(C)(C)O2 | < 5.00
8 | COc1ccc(C(=O)/C=C/c2cn(Cc3ccccc3C(F)(F)F)c3ccccc23)c2c1C=CC(C)(C)O2 | < 5.00
9 | COc1ccc(C(=O)/C=C/c2cccc3ccn(C)c23)c2c1C=CC(C)(C)O2 | < 5.00
10 | COc1ccc(C(=O)/C=C/c2cn(Cc3ccc(C(F)(F)F)cc3)c3ccccc23)c2c1C=CC(C)(C)O2 | 5.46
11 | COc1ccc(C(=O)/C=C/c2cccc3c2ccn3Cc2cccc(Br)c2)c2c1C=CC(C)(C)O2 | < 5.00
12 | CCn1cc(/C=C/C(=O)c2ccc(OC)c3c2OC(C)(C)C=C3)c2ccccc21 | 5.52
13 | COc1ccc(C(=O)/C=C/c2cn(Cc3cccc(F)c3)c3ccccc23)c2c1C=CC(C)(C)O2 | 5.51
14 | CCn1ccc2cccc(/C=C/C(=O)c3ccc(OC)c4c3OC(C)(C)C=C4)c21 | < 5.00
15 | COc1ccc(C(=O)/C=C/c2ccc3ccn(Cc4cccc(Br)c4)c3c2)c2c1C=CC(C)(C)O2 | < 5.00
16 | COc1ccc(C(=O)/C=C/c2ccc3ccn(Cc4cccc(Cl)c4)c3c2)c2c1C=CC(C)(C)O2 | < 5.00

Row | Compound | pIC50
17 | COc1ccc(C(=O)/C=C/c2cccc3c2ccn3Cc2cccc(F)c2)c2c1C=CC(C)(C)O2 | < 5.00
18 | COc1ccc(C(=O)/C=C/c2cn(Cc3ccccc3Br)c3ccccc23)c2c1C=CC(C)(C)O2 | < 5.00
19 | COc1ccc(C(=O)/C=C/c2cn(Cc3ccc(Cl)cc3)c3ccccc23)c2c1C=CC(C)(C)O2 | < 5.00
20 | COc1ccc(C(=O)/C=C/c2cccc3ccn(Cc4cccc(F)c4)c23)c2c1C=CC(C)(C)O2 | < 5.00
21 | COc1ccc(C(=O)/C=C/c2cccc3c2ccn3Cc2cccc(Cl)c2)c2c1C=CC(C)(C)O2 | < 5.00
22 | COc1ccc(C(=O)/C=C/c2cccc3c2ccn3C)c2c1C=CC(C)(C)O2 | 5.56
23 | COc1ccc(C(=O)/C=C/c2cccc3cc[nH]c23)c2c1C=CC(C)(C)O2 | 5.12
24 | COc1ccc(C(=O)/C=C/c2cn(Cc3ccc(F)cc3)c3ccccc23)c2c1C=CC(C)(C)O2 | < 5.00
25 | COc1ccc(C(=O)/C=C/c2cccc3ccn(Cc4cccc(Br)c4)c23)c2c1C=CC(C)(C)O2 | < 5.00
26 | COc1ccc(C(=O)/C=C/c2cn(CC(C)C)c3ccccc23)c2c1C=CC(C)(C)O2 | < 5.00
27 | COc1ccc(C(=O)/C=C/c2cn(CC=C(C)C)c3ccccc23)c2c1C=CC(C)(C)O2 | 5.55
28 | COc1ccc(C(=O)/C=C/c2cccc3ccn(Cc4cccc(Cl)c4)c23)c2c1C=CC(C)(C)O2 | < 5.00
29 | COc1ccc(C(=O)/C=C/c2cccc3[nH]ccc23)c2c1C=CC(C)(C)O2 | 5.08
30 | COc1ccc(C(=O)/C=C/c2ccc3cc[nH]c3c2)c2c1C=CC(C)(C)O2 | 5.31
31 | CCn1ccc2ccc(/C=C/C(=O)c3ccc(OC)c4c3OC(C)(C)C=C4)cc21 | < 5.00

The next lines start with the values.

Row | pIC50 | Compound
32 | 5.82 | Cn1ccc2cc(/C=C/C(=O)c3ccc(OS(=O)(=O)c4c(F)c(F)c(F)c(F)c4F)c4c3OC(C)(C)C=C4)ccc21
33 | 6.01 | CC(C)COc1ccc(C(=O)/C=C/c2ccc3c(ccn3C)c2)c2c1C=CC(C)(C)O2
34 | 6.12 | CCOc1ccc(C(=O)/C=C/c2ccc3c(ccn3C)c2)c2c1C=CC(C)(C)O2
35 | 6.08 | COc1ccc(C(=O)/C=C/c2ccc3c(ccn3C)c2)c2c1C=CC(C)(C)O2
36 | 5.97 | COc1ccc(C(=O)/C=C/c2ccc3[nH]ccc3c2)c2c1C=CC(C)(C)O2
37 | 6.12 | COc1cccc(S(=O)(=O)Oc2ccc(C(=O)/C=C/c3ccc4c(ccn4C)c3)c3c2C=CC(C)(C)O3)c1
38 | 6.34 | CCCOc1ccc(C(=O)/C=C/c2ccc3c(ccn3C)c2)c2c1C=CC(C)(C)O2
39 | 5.71 | COc1ccc(C(=O)/C=C/c2cn(Cc3ccccc3Cl)c3ccccc23)c2c1C=CC(C)(C)O2
40 | 5.73 | CC(C)c1ccc(S(=O)(=O)Oc2ccc(C(=O)/C=C/c3ccc4c(ccn4C)c3)c3c2C=CC(C)(C)O3)cc1
41 | 6.24 | COc1cc([N+](=O)[O-])ccc1S(=O)(=O)Oc1ccc(C(=O)/C=C/c2ccc3c(ccn3C)c2)c2c1C=CC(C)(C)O2
42 | 6.20 | CCCCOc1ccc(C(=O)/C=C/c2ccc3c(ccn3C)c2)c2c1C=CC(C)(C)O2
43 | 6.16 | Cn1ccc2cc(/C=C/C(=O)c3ccc(OS(=O)(=O)c4cc(F)cc(F)c4)c4c3OC(C)(C)C=C4)ccc21
44 | 5.81 | Cn1ccc2cc(/C=C/C(=O)c3ccc(OS(=O)(=O)c4cccc(C(F)(F)F)c4)c4c3OC(C)(C)C=C4)ccc21
45 | 5.65 | COc1ccc(C(=O)/C=C/c2cn(C)c3ccccc23)c2c1C=CC(C)(C)O2
46 | 5.56 | COc1ccc(C(=O)/C=C/c2cn(Cc3ccccc3F)c3ccccc23)c2c1C=CC(C)(C)O2
47 | 6.43 | CC(C)C(=O)Oc1ccc(C(=O)/C=C/c2ccc3c(ccn3C)c2)c2c1C=CC(C)(C)O2
48 | 6.17 | CCCCCOc1ccc(C(=O)/C=C/c2ccc3c(ccn3C)c2)c2c1C=CC(C)(C)O2
49 | 6.11 | CC(C)Oc1ccc(C(=O)/C=C/c2ccc3c(ccn3C)c2)c2c1C=CC(C)(C)O2
50 | 5.75 | COc1ccc(C(=O)/C=C/c2cn(Cc3ccccc3)c3ccccc23)c2c1C=CC(C)(C)O2
51 | 6.28 | CC(=O)Oc1ccc(C(=O)/C=C/c2ccc3c(ccn3C)c2)c2c1C=CC(C)(C)O2
52 | 6.21 | Cn1ccc2cc(/C=C/C(=O)c3ccc(OS(=O)(=O)c4ccc(Br)cc4C(F)(F)F)c4c3OC(C)(C)C=C4)ccc21
53 | 5.67 | COc1ccc(C(=O)/C=C/c2cn(Cc3cccc(Cl)c3)c3ccccc23)c2c1C=CC(C)(C)O2
54 | 6.04 | CCCCC(=O)Oc1ccc(C(=O)/C=C/c2ccc3c(ccn3C)c2)c2c1C=CC(C)(C)O2
55 | 5.66 | COc1ccc(C(=O)/C=C/c2cn(Cc3cccc(C(F)(F)F)c3)c3ccccc23)c2c1C=CC(C)(C)O2
56 | 5.86 | COc1ccc(C(=O)/C=C/c2cn(Cc3cccc(Br)c3)c3ccccc23)c2c1C=CC(C)(C)O2
57 | 6.07 | Cc1ccc(S(=O)(=O)Oc2ccc(C(=O)/C=C/c3ccc4c(ccn4C)c3)c3c2C=CC(C)(C)O3)cc1
